{
  "source": "paper PMC9271465",
  "about": "(ESMO Open, 2022)",
  "key": {"[1]": {"experiment": "preclinical tolerability in animals", "type": "in vivo", "settings": "preclinical studies; unpublished data"}, "wild-type EGFR": {"molecular_target": "wild-type EGFR (Homo sapiens, UniProt P00533)", "sequence (P00533 25-1210)": "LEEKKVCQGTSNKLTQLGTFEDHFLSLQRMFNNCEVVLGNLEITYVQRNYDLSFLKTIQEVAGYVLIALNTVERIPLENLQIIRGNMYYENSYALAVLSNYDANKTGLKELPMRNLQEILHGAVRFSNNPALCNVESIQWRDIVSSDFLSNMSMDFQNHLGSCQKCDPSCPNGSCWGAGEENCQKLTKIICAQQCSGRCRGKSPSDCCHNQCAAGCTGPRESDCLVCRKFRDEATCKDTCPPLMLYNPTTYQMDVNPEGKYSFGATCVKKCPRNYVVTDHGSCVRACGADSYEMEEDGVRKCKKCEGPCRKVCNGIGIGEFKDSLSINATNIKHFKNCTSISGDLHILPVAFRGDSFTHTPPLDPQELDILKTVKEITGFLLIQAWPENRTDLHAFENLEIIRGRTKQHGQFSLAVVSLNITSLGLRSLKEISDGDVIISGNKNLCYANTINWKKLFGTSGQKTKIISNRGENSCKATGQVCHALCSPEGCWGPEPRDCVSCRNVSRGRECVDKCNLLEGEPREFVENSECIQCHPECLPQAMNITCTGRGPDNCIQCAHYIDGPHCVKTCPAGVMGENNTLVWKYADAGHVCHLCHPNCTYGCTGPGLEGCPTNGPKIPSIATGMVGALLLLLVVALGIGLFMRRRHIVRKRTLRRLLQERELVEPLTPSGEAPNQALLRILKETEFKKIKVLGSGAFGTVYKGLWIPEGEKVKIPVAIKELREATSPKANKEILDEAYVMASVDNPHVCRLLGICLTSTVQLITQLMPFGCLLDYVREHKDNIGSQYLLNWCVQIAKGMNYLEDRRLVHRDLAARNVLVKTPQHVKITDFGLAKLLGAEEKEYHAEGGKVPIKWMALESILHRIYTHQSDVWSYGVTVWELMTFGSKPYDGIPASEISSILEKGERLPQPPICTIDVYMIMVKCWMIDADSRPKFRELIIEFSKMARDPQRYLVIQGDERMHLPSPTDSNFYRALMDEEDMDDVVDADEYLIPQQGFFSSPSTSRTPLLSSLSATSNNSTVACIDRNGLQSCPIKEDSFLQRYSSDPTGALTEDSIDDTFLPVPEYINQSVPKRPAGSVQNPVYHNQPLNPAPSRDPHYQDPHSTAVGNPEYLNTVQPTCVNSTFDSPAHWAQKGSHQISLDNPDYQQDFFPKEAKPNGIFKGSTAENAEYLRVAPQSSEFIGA", "experiment": "kinase inhibition, wild-type EGFR", "type": "biochemical", "settings": "read-out: IC50 against wild-type EGFR; kinase level; unpublished data"}, "EGFR T790M-mutated NSCLC": {"system": "EGFR T790M-mutated NSCLC", "experiment": "phase I dose-escalation: efficacy", "type": "in vivo, patients", "settings": "FAS", "method_in_brief": "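Adults with T790M+ NSCLC (ARMS-confirmed) progressing on prior EGFR-TKIs; 3+3 escalation. Oral tablet, empty stomach: single dose day 1, then after 7 days continuous dosing in 21-day cycles (25–300 mg/day) until progression. CT/MRI brain, CT neck/chest/abdomen, bone scan every eight cycles; assessed at baseline, cycles 2, 4, 6, then every 2 cycles. RECIST v1.1 best overall response; disease control confirmed by imaging every 6 weeks.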"}},
  "data": [
    {"smiles": "C=CC(=O)Nc1cc(Nc2ncc(Cl)c(Nc3ccccc3C(=O)C(=O)N(C)C)n2)c(OC)cc1N1CCN(C)CC1", "note": "[BPI-15086]", "values": [
      {"measurement": "tolerability in animals", "setting": "[1]", "value": "well tolerated"},
      {"measurement": "IC50", "setting": "wild-type EGFR", "value": 503, "unit": "nM"},
      {"measurement": "Best overall response: Complete response", "setting": "EGFR T790M-mutated NSCLC; 25 mg/day (n = 1)", "value": "0 n (%)"},
      {"measurement": "Best overall response: Not evaluable", "setting": "EGFR T790M-mutated NSCLC; 25 mg/day (n = 1)", "value": "0 n (%)"},
      {"measurement": "Best overall response: Partial response", "setting": "EGFR T790M-mutated NSCLC; 25 mg/day (n = 1)", "value": "0 n (%)"},
      {"measurement": "Best overall response: Progressive disease", "setting": "EGFR T790M-mutated NSCLC; 25 mg/day (n = 1)", "value": "1 (100.0) n (%)"},
      {"measurement": "Best overall response: Stable disease", "setting": "EGFR T790M-mutated NSCLC; 25 mg/day (n = 1)", "value": "0 n (%)"},
      {"measurement": "PFS, median (95% CI)", "setting": "EGFR T790M-mutated NSCLC; 25 mg/day (n = 1)", "value": "1.5 (NE-NE) months"},
      {"measurement": "Best overall response: Complete response", "setting": "EGFR T790M-mutated NSCLC; 50 mg/day (n = 3)", "value": "0 n (%)"},
      {"measurement": "Best overall response: Not evaluable", "setting": "EGFR T790M-mutated NSCLC; 50 mg/day (n = 3)", "value": "0 n (%)"},
      {"measurement": "Best overall response: Partial response", "setting": "EGFR T790M-mutated NSCLC; 50 mg/day (n = 3)", "value": "0 n (%)"},
      {"measurement": "Best overall response: Progressive disease", "setting": "EGFR T790M-mutated NSCLC; 50 mg/day (n = 3)", "value": "1 (33.3) n (%)"},
      {"measurement": "Best overall response: Stable disease", "setting": "EGFR T790M-mutated NSCLC; 50 mg/day (n = 3)", "value": "2 (66.7) n (%)"},
      {"measurement": "OS, median (95% CI)", "setting": "EGFR T790M-mutated NSCLC; 50 mg/day (n = 3)", "value": "15.0 (8.4-15.0) months"},
      {"measurement": "PFS, median (95% CI)", "setting": "EGFR T790M-mutated NSCLC; 50 mg/day (n = 3)", "value": "4.3 (1.6-5.8) months"},
      {"measurement": "Best overall response: Complete response", "setting": "EGFR T790M-mutated NSCLC; 100 mg/day (n = 3)", "value": "0 n (%)"},
      {"measurement": "Best overall response: Not evaluable", "setting": "EGFR T790M-mutated NSCLC; 100 mg/day (n = 3)", "value": "0 n (%)"},
      {"measurement": "Best overall response: Partial response", "setting": "EGFR T790M-mutated NSCLC; 100 mg/day (n = 3)", "value": "1 (33.3) n (%)"},
      {"measurement": "Best overall response: Progressive disease", "setting": "EGFR T790M-mutated NSCLC; 100 mg/day (n = 3)", "value": "2 (66.7) n (%)"},
      {"measurement": "Best overall response: Stable disease", "setting": "EGFR T790M-mutated NSCLC; 100 mg/day (n = 3)", "value": "0 n (%)"},
      {"measurement": "DOR, median (95% CI)", "setting": "EGFR T790M-mutated NSCLC; 100 mg/day (n = 3)", "value": "9.7 (NE-NE) months"},
      {"measurement": "OS, median (95% CI)", "setting": "EGFR T790M-mutated NSCLC; 100 mg/day (n = 3)", "value": "16.1 (NE-NE) months"},
      {"measurement": "PFS, median (95% CI)", "setting": "EGFR T790M-mutated NSCLC; 100 mg/day (n = 3)", "value": "1.6 (1.5-12.6) months"},
      {"measurement": "Best overall response: Complete response", "setting": "EGFR T790M-mutated NSCLC; 200 mg/day (n = 7)", "value": "0 n (%)"},
      {"measurement": "Best overall response: Not evaluable", "setting": "EGFR T790M-mutated NSCLC; 200 mg/day (n = 7)", "value": "1 (14.3) n (%)"},
      {"measurement": "Best overall response: Partial response", "setting": "EGFR T790M-mutated NSCLC; 200 mg/day (n = 7)", "value": "2 (28.6) n (%)"},
      {"measurement": "Best overall response: Progressive disease", "setting": "EGFR T790M-mutated NSCLC; 200 mg/day (n = 7)", "value": "3 (42.9) n (%)"},
      {"measurement": "Best overall response: Stable disease", "setting": "EGFR T790M-mutated NSCLC; 200 mg/day (n = 7)", "value": "1 (14.3) n (%)"},
      {"measurement": "DOR, median (95% CI)", "setting": "EGFR T790M-mutated NSCLC; 200 mg/day (n = 7)", "value": "6.7 (3.7-9.8) months"},
      {"measurement": "PFS, median (95% CI)", "setting": "EGFR T790M-mutated NSCLC; 200 mg/day (n = 7)", "value": "3.0 (1.6-11.3) months"},
      {"measurement": "Best overall response: Complete response", "setting": "EGFR T790M-mutated NSCLC; 300 mg/day (n = 3)", "value": "0 n (%)"},
      {"measurement": "Best overall response: Not evaluable", "setting": "EGFR T790M-mutated NSCLC; 300 mg/day (n = 3)", "value": "1 (33.3) n (%)"},
      {"measurement": "Best overall response: Partial response", "setting": "EGFR T790M-mutated NSCLC; 300 mg/day (n = 3)", "value": "0 n (%)"},
      {"measurement": "Best overall response: Progressive disease", "setting": "EGFR T790M-mutated NSCLC; 300 mg/day (n = 3)", "value": "0 n (%)"},
      {"measurement": "Best overall response: Stable disease", "setting": "EGFR T790M-mutated NSCLC; 300 mg/day (n = 3)", "value": "2 (66.7) n (%)"},
      {"measurement": "OS, median (95% CI)", "setting": "EGFR T790M-mutated NSCLC; 300 mg/day (n = 3)", "value": "9.2 (NE-NE) months"},
      {"measurement": "PD, patients", "setting": "EGFR T790M-mutated NSCLC; 25-mg/day", "value": 100, "unit": "%"},
      {"measurement": "PR, patients", "setting": "EGFR T790M-mutated NSCLC; 25-mg/day, 50-mg/day, and 300-mg/day groups", "value": "none of the patients"},
      {"measurement": "PD, patients", "setting": "EGFR T790M-mutated NSCLC; 50-mg/day", "value": 33.3, "unit": "%"},
      {"measurement": "DCR", "setting": "EGFR T790M-mutated NSCLC; 50-mg/day, 2/3 patients", "value": 66.7, "unit": "%"},
      {"measurement": "PD, patients", "setting": "EGFR T790M-mutated NSCLC; 100-mg/day", "value": 66.7, "unit": "%"},
      {"measurement": "PR, patients", "setting": "EGFR T790M-mutated NSCLC; 100-mg/day", "value": 33.3, "unit": "%"},
      {"measurement": "DCR", "setting": "EGFR T790M-mutated NSCLC; 100-mg/day, 1/3 patients", "value": 33.3, "unit": "%"},
      {"measurement": "PD, patients", "setting": "EGFR T790M-mutated NSCLC; 200-mg/day", "value": 42.9, "unit": "%"},
      {"measurement": "PR, patients", "setting": "EGFR T790M-mutated NSCLC; 200-mg/day", "value": 28.6, "unit": "%"},
      {"measurement": "DCR", "setting": "EGFR T790M-mutated NSCLC; 200-mg/day, 3/7 patients", "value": 42.9, "unit": "%"},
      {"measurement": "DCR", "setting": "EGFR T790M-mutated NSCLC; 300-mg/day, 2/3 patients", "value": 66.7, "unit": "%"},
      {"measurement": "Best overall response: Complete response", "setting": "EGFR T790M-mutated NSCLC; All (n = 17)", "value": "0 n (%)"},
      {"measurement": "Best overall response: Not evaluable", "setting": "EGFR T790M-mutated NSCLC; All (n = 17)", "value": "2 (11.8) n (%)"},
      {"measurement": "Best overall response: Partial response", "setting": "EGFR T790M-mutated NSCLC; All (n = 17)", "value": "3 (17.6) n (%)"},
      {"measurement": "Best overall response: Progressive disease", "setting": "EGFR T790M-mutated NSCLC; All (n = 17)", "value": "7 (41.2) n (%)"},
      {"measurement": "Best overall response: Stable disease", "setting": "EGFR T790M-mutated NSCLC; All (n = 17)", "value": "5 (29.4) n (%)"},
      {"measurement": "DOR, median (95% CI)", "setting": "EGFR T790M-mutated NSCLC; All (n = 17)", "value": "9.7 (3.7-9.8) months"},
      {"measurement": "OS, median (95% CI)", "setting": "EGFR T790M-mutated NSCLC; All (n = 17)", "value": "15.0 (8.4-16.1) months"},
      {"measurement": "PFS, median (95% CI)", "setting": "EGFR T790M-mutated NSCLC; All (n = 17)", "value": "1.6 (1.6-5.3) months"},
      {"measurement": "CR, patients", "setting": "EGFR T790M-mutated NSCLC; all 17 patients", "value": "No patients showed CR"},
      {"measurement": "DCR", "setting": "EGFR T790M-mutated NSCLC; all 17 patients", "value": 47.1, "unit": "%"},
      {"measurement": "ORR", "setting": "EGFR T790M-mutated NSCLC; all 17 patients", "value": 17.6, "unit": "%"},
      {"measurement": "PD, patients", "setting": "EGFR T790M-mutated NSCLC; all 17 patients", "value": 41.2, "unit": "%"},
      {"measurement": "confirmed PR, patients", "setting": "EGFR T790M-mutated NSCLC; all 17 patients", "value": 17.6, "unit": "%"},
      {"measurement": "could not be assessed for response, patients", "setting": "EGFR T790M-mutated NSCLC; all 17 patients", "value": 11.8, "unit": "%"},
      {"measurement": "response", "setting": "EGFR T790M-mutated NSCLC; one patient of the 25-mg/day dose group", "value": "no response was observed"},
      {"measurement": "PD, patients", "setting": "EGFR T790M-mutated NSCLC; three patients in the 300-mg/day group", "value": "None"}
    ]}
  ]
}
